Compound activity: PubChem BioAssay, Broad Institute
A selection: hits, their analogues and other compounds. The true share with any hit is near 3.5%.
FN deposition inh: fibronectin deposition inhibition; inhibition, % at 12.6 µM; actives 0.086% (n = 350,000); AH1F fibroblasts, Alexa488-fibronectin deposition fluorescence, overnight; AID 743247;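 active = mean inhibition across replicates of 30% or more, regardless of how many single replicates reach that level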;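 also: positive control wells lacked labelled fibronectin entirely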
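Assay system: AH1F fibroblasts assembling fluorescent fibronectin matrix; Amount: 10000 AH1F cells per well; Buffer or medium: DMEM, 2% serum; Probe or stimulus: Alexa488-fibronectin, 24 nM final in well; Doses: single compound dose, delivered by pin transfer; Incubation: 1 h adhesion, overnight exposure; Measured by: fluorescence 485/525 nm; Read-out: fibronectin deposition inhibition.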
PglD inh: PglD (C. jejuni) enzyme inhibition; purified PglD enzyme, DTNB colorimetric CoA detection; inhibition, % at 12.5 µM; actives 0.098% (n = 360,000); AID 602405; in the data active = inhibition above about 16%, passing the limit was not always enough
rRNA inh HTS: inhibitors of bacterial rRNA selective over humanized ribosomes; E. coli WT GFP vs humanized-ribosome RFP mutants, fluorescence, 24 h; hits give low values; DMSO median 0, no signal -100; GFP signal change (wild-type ribosome), % (no concentration beside the values); actives 1.6% (n = 350,000); AID 720706;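 active = significant combined selectivity score with lowered wild-type GFP, culture density cut under 30%, mutant RFP and density less affected; inactive = any of these conditions unmet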
DENV2 CPE: protects cells from dengue virus 2 cytopathic effect; AID 651640; actives 1.7% (n = 350,000); CPE inhibition, % at 9.99 µM; DENV2-infected cells, cytopathic effect rescue, plate reader; in the data active = CPE inhibition above about 20%, passing the limit was not always enough; tested in BHK-21 cells;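 also: 0% = median of neutral control wells and 100% = median of positive control wells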
Env fusion inh: blocks HIV Env-driven cell-cell fusion | AID 651610 | actives 1.1% (n = 360,000) | HeLa-JRFL Env/CEM21 cell fusion, luciferase | inhibition, % at 12.3 µM;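 active = mean replicate inhibition score of at least 50 and every replicate individually at or above 50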;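 also: 0% = plate neutral controls and 100% = maraviroc near 300 nM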
PGC1a acetyl inh: PGC1a acetylation modulation, inhibitor mode; inhibition, % at 15.6 µM; U2OS PGC1a acetylation, AlphaScreen anti-acetyl-lysine; with virally co-expressed GCN5 acetyltransferase; actives 0.17% (n = 350,000);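 active = every replicate shows inhibition of at least 40%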;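 also: 0% = neutral control wells and 100% = positive control wells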
* marks the source's active call; other numbers are inactive results; . = no result given; ! = repeats disagree; [ ] = another dose, or the depositor's remark.

SMILES | FN deposition inh | PglD inh | rRNA inh HTS | DENV2 CPE | Env fusion inh | PGC1a acetyl inh
CCCN1C[C@@H](C)[C@H](OC)CN(C)C(=O)c2cc(NC(=O)c3cccc(F)c3)ccc2OC[C@@H]1C | -3 | 3 | 2 | -10 | . | -10
O=C(NCc1ccco1)c1ccc(Cn2c(=O)c3sccc3n(Cc3cccc(F)c3)c2=O)cc1 | 5 | -4 | -9 | -8 | 90* | -14
CC(C)NC(=O)Nc1cccc2c1O[C@H](CN(C)Cc1ccc(-c3ccccc3)cc1)[C@@H](C)CN([C@@H](C)CO)C2=O | . | 3 | -1 | -1 | 19[16.7 µM] | -8
CCCC#Cc1cnc2c(c1)C(=O)N([C@@H](C)CO)C[C@@H](C)[C@@H](CN(C)C(=O)Nc1c(C)noc1C)O2 | -2 | 0 | 7 | 6 | 0[16.7 µM] | 4
Cc1nc2c(-c3ccc(F)cc3)c(C)nn2c(C)c1CCC(=O)N1CCN(c2ccc(F)cc2)CC1 | -1 | 3 | -7 | -6 | 56* | 5
O=C(CCn1c(=O)c2sccc2n(CC(=O)NCc2ccco2)c1=O)NCc1ccccc1 | 4 | 10 | . | . | -32 | -9
CC(C)(C)NC(=O)C(c1cccc2ccccc12)n1c(=O)c(-c2ccco2)nc2ccccc21 (stereo not given) | -12 | . | 3 | 0 | -14 | .
O=C(Cc1cccnc1)N1CC(=O)N2[C@H](CO)[C@@H](c3ccc(C4=CCCC4)cc3)[C@@H]2C1 | 7 | . | -3 | -3 | . | 0
CC(=O)N1[C@H](C(=O)N2CCCCC2)[C@@H](CO)[C@@H]2Cn3c(ccc(-c4ccccc4)c3=O)[C@@H]21 | . | 0 | 4 | 20* | . | .
Oc1cc2c(cc1O)C(c1ccccc1)CNCC2 (stereo not given) | 5 | 1 | . | 52* | -6 | 9
C[C@H]1CN([C@@H](C)CO)S(=O)(=O)c2ccc(C#Cc3ccccc3)cc2O[C@H]1CN(C)CC1CC1 | 0 | 1 | -4 | 35* | 10[16.7 µM] | -17
CCSc1ccc([C@@H]2[C@H]3C(=O)N(CC)C(=O)[C@H]3[C@]3(C(=O)OC)CCCCN23)cc1 | -2 | 1 | 11 | . | -15 | -3
N#CCCc1cccc(CCC#N)c1 | 1 | -1 | 7 | 120* | -26 | 6
Cc1noc(C)c1NC(=O)N(C)C[C@H]1Oc2ncc(C#CC(C)C)cc2C(=O)N([C@H](C)CO)C[C@H]1C | 0 | 3 | 10 | 15 | -12[16.7 µM] | -1
CCCNC(=O)N1[C@H](CO)[C@@H]2c3ccccc3N(C(=O)NC(C)C)C[C@@H]21 | -8 | 2 | 6 | -1 | . | 0
CCN(C(=O)COC(=O)c1cc2c(s1)CCCCC2)C1CCS(=O)(=O)C1 (stereo not given) | 0 | 0 | 11 | 60* | -17 | 0
O=C(NCC[C@@H]1CC[C@@H](NC(=O)C2CCCC2)[C@H](CO)O1)c1ccc(F)cc1 | . | 0 | 1 | 13 | -20[16.7 µM] | -4
COc1ccc(C(=O)Nc2ccc(C)cc2C(=O)c2ccccc2)cc1 | -5 | . | -19* | -2 | 26 | .
CC(=O)N(C1=C(Cl)C(=O)c2ccccc2C1=O)C1CCCCC1 | 80* | 7 | -20 | -3 | 22 | 31
C[C@H](CO)N1C[C@H](C)[C@H](CN(C)C(=O)Nc2ccc(C(F)(F)F)cc2)Oc2ccc(NC(=O)CCC(F)(F)F)cc2C1=O | . | -3 | -5 | 6 | . | 3
CC(=O)OCC(O)C1(O)CCC2C3CCC4=CC(=O)CCC4(C)C3C(O)CC21C (stereo not given) | . | 8 | . | 22* | . | -9
C=CCC[C@@H](Cc1ccc(F)cc1)C(=O)OC[C@@H](NC(=O)[C@@H](CC=C)CC(=O)N[C@H](CO)Cc1ccccc1)C(C)(C)C | 2 | 6 | -2 | 25* | 9 | .
CCCC(=O)N1CCC2(CC1)CN(S(C)(=O)=O)[C@H](CO)c1c2c2ccc(OC)cc2n1C | . | . | -6 | 59* | . | 4
C[C@@H]1CN([C@H](C)CO)C(=O)Cc2cc(NS(=O)(=O)c3cn(C)cn3)ccc2O[C@@H]1CN(C)CC1CCCCC1 | . | 1 | 1 | 34* | -33[16.7 µM] | -4
